Screening results as filed in PubChem BioAssay.
ANO1 block: blocks the mouse calcium-activated chloride channel TMEM16A | Q8BHY3 | normalized B-score (activity score, 25-100; higher = stronger inhibition) at 10 µM | AID 588511 | hit rate 1.2% among 310,000 | HEK293 TMEM16A/YFP iodide influx fluorescence, ionomycin;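 active means ratio plate-corrected score three or more library SD toward inhibition, starting fluorescence score within five deviations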;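 further: score derived from kinetic fluorescence span divided by baseline fluorescence per well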
SR-BI HDL uptake: mouse SR-BI HDL lipid transfer inhibition; inhibition, % at 12.5 µM; AID 488896; hit rate 0.96% among 320,000; ldlA[mSR-BI] CHO cells, DiI-HDL uptake fluorescence, 3 h; Q61009;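 active means mean replicate inhibition of at least 70% and a set share of replicates each scoring 70 or more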
Target sequence (Q61009 whole entry, looked up): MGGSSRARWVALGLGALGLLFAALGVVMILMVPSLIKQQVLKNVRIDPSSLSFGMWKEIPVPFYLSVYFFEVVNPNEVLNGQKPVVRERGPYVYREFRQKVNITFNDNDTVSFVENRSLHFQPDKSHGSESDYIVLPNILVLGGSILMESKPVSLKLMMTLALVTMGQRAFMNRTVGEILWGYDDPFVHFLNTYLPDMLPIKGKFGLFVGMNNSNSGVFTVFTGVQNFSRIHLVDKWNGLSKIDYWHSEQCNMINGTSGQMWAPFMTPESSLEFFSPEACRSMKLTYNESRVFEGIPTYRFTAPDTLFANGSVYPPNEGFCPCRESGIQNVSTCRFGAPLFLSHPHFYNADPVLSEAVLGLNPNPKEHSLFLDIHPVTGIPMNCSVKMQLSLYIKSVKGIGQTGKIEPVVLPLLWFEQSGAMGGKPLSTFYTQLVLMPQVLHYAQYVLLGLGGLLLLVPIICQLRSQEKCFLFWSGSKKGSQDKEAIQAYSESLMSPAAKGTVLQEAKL
SR-BI uptake up: activators of SR-BI mediated HDL lipid uptake. CHO ldlA[mSR-BI] cells, DiI-HDL uptake fluorescence, 3 h; 100 = double the neutral-control signal. activation, % at 12.5 µM. hit rate 0.096% among 320,000;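 active means mean replicate activation of at least 60% and every replicate at or above 60%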
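Material: SR-BI-overexpressing, LDLR-lacking CHO cells; schedule: compound exposure 3 h, 37 °C; reagent: DiI-labelled HDL at 10 µg/mL final; technique: bottom-read fluorescence, 550/595 nm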
TMEM16A act: mouse TMEM16A channel activation, primary screen. Q8BHY3. hit rate 0.3% among 340,000. HEK293 TMEM16A/YFP-H148Q/I152L, iodide quench fluorescence; active compounds read low. B-score at 10 µM. AID 623877;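 active means fluorescence-ratio B-score plate-corrected deviation score at least 3 library SD below zero, with starting fluorescence score within 5 deviations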;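 further: channel opened by trigger with iodide after compound preincubation; score built on the fluorescence ratio of max minus min over baseline; more negative score means more quench and so TMEM16A activation or potentiation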
FID counter: counter-screen for HCV NS3 helicase inhibitors: DNA intercalator displacement; hit rate 0.17% among 290,000; inhibition, % at 7.9 µM; DNA fluorescent intercalator displacement, fluorescence; in the data active means inhibition above about 37%;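 further: higher means more ethidium bromide displaced from hairpin DNA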
Kir21 block: Kir2.1 (mouse) channel inhibition; HEK293-Kir2.1, FluxOR thallium flux fluorescence; active compounds read low; B-score at 10 µM; P35561; hit rate 0.85% among 310,000;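 active means fluorescence ratio B-score at or below minus 3 SD of library scores, with starting-brightness B-score within 2 SD, cut at about -4.2 in these data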;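 further: channel flux triggered by added potassium and thallium sulfate stimulus; B-score of peak minus minimum fluorescence over baseline after thallium stimulus; more negative B-score means stronger Kir2.1 block with less thallium influx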
A number is an active result; - = inactive; . = not tested or not shown. Only some compounds are listed: those with a hit (about 3% of all), similar ones and a draw of the others.

SMILES | ANO1 block | SR-BI HDL uptake | SR-BI uptake up | TMEM16A act | FID counter | Kir21 block
COc1ccc(CC(C)N2CCN(c3ccccc3OC)CC2)cc1OC (stereo unspecified) | - | - | - | - | - | -
O=C(CSCc1c(Cl)cccc1Cl)NN=C1CCCC1 | - | - | - | -28.9 | - | -
C[C@@H]1CN([C@@H](C)CO)C(=O)c2cccc(NC(=O)C3CCOCC3)c2O[C@H]1CN(C)S(=O)(=O)c1ccc(Cl)cc1 | . | - | - | - | . | .
Cc1c(NC(=O)CSc2nnc3c4ccccc4n(CCc4ccccc4)c3n2)c(=O)n(-c2ccccc2)n1C | - | 82 | - | - | - | -
CCn1c(C)c(/C=N/Nc2nc3ccccc3s2)c2ccccc21 | - | 112.4 | - | - | - | -
Cc1cccc(NC(=O)COc2ccccc2C(=O)NC(C)c2ccccc2)c1 (stereo unspecified) | - | - | - | - | - | -
CCOc1cc(-c2nc(-c3ccc(OC)cc3)no2)cc(OCC)c1OCC | - | 75 | - | - | - | -
Cc1nc2ccccc2c(=O)n1/N=C/c1ccccc1 | - | - | - | - | - | -
COCCCNC(=S)N1CCN(c2nc(-c3ccc(F)cc3)cs2)CC1 | - | - | - | - | - | -
COc1cc(NC(=O)c2cc(C(C)C)on2)c(OC)cc1Cl | - | 81.8 | - | - | - | -
COc1ccccc1C1CCN(Cc2ccc(Cl)c(Cl)c2)CC1 | - | . | . | - | - | -
O=c1[nH]c([N+](=O)[O-])nn1C(c1ccccc1)c1ccccc1 | - | - | - | - | - | -
COc1ccc(CNC(C)CCc2ccccc2)cc1 (stereo unspecified) | - | - | - | - | - | -6.33
O=c1[nH]oc2cc(Cl)ccc12 | - | - | - | - | - | -
CNCc1ccccc1Sc1ccc(O)c(O)c1 | - | - | - | - | - | -6.49
CCOC(=O)c1c(NS(=O)(=O)Cc2ccccc2)sc2c1CCCC2 | - | - | - | - | - | -
CCC(CC)C(=O)Nc1nc(-c2ccc3c(c2)CCN3C(=O)C2CC2)c(C)s1 | - | - | - | - | - | -
CCC(C)NCC(=O)Nc1cc(S(=O)(=O)N(CC)c2ccccc2)ccc1Cl (stereo unspecified) | - | 72 | - | - | - | -
CC1(C)Cc2nc3sc4c(NCCO)ncnc4c3cc2CS1 | - | 79 | - | - | - | -
COc1ccc(OC)c(/C=N\NC(=O)c2ccc(-c3ccccc3)cc2)c1 | - | 78 | . | - | - | -
O=C(CN1C(=O)NC(c2ccccc2)(c2ccccc2)C1=O)NC1CCCCC1 | . | - | - | - | . | .
CSc1cccc(NC(=O)/C=C/c2cccc(Cl)c2)c1 | 100 | 75 | - | - | - | -
CN(CC(=O)Nc1ccc(Cl)c(Cl)c1)C(=O)C1CCC1 | . | - | - | - | . | .
COc1ccc(-c2nn(Cc3ccccc3)cc2C(=O)N2CCN(c3ncccn3)CC2)cc1OC | . | - | - | - | . | .
CCOc1ccc(C(C)=O)cc1COC(=O)c1ccc2c(c1)NC(=O)CS2 | . | 80 | - | - | . | .
SMILES | ANO1 block | SR-BI HDL uptake | SR-BI uptake up | TMEM16A act | FID counter | Kir21 block
C=CCc1cc(OC)ccc1OCCOCCN1CCc2ccccc2C1 | - | - | - | - | - | -11.8
O=C(Nn1c(O)c(C=C2N=c3ccccc3=N2)sc1=S)c1ccc(Cl)cc1 | - | - | - | - | - | -
Oc1ccccc1/C=N/Nc1nc2ccccc2o1 | - | 93.2 | - | - | - | -
CCOc1cccc(-c2c(C(=O)N/N=C/c3sccc3C)nnn2-c2nonc2N)c1 | - | - | - | - | - | -
COc1ccc(CCNC/C=C/c2ccccc2)cc1 | - | - | - | - | - | -8.37
O=C(COC(=O)CNS(=O)(=O)c1c(F)cccc1F)NC(=O)NC1CCCCC1 | . | - | - | - | . | .
COc1ccccc1C(=O)N1[C@@H](C(C)C)COc2cc(Br)ccc2S1(=O)=O | . | - | - | . | . | .
CC(=O)Nc1ccc(-c2sc(Nc3cccc4ccccc34)n[n+]2-c2ccccc2)cc1 | - | - | - | -11.8 | - | -
CCCc1c(C(=O)N/N=C/c2ccccc2C(F)(F)F)nnn1-c1nonc1N | - | 76 | - | - | - | -
C#CCOCCOCCOCCNc1nc(N2CCN(C(=O)C(Cc3cc4ccccc4[nH]3)n3cc(C(N)C(C)CC)nn3)CC2)nc(N2CCN(C(=O)C(Cc3cc4ccccc4[nH]3)n3cc(C(N)C(C)CC)nn3)CC2)n1 (stereo unspecified) | - | - | 67 | - | 38 | -
COc1ccc(/C(O)=C/C(=O)C(=O)NNC(=O)c2ccccc2)cc1 | - | - | - | - | - | -
COc1ccc(Nc2nc(NCC3CCCO3)c3ccccc3n2)c(OC)c1 (stereo unspecified) | - | - | - | - | - | -9.9
CCn1c(COc2cccc3cccnc23)nnc1SC(F)F | - | - | - | - | - | -
COc1ccc(Nc2cc(C)nc(NCc3ccccc3)n2)cc1 | - | - | - | - | - | -14
CC(C)c1ccccc1OCC(=O)NC1CCCc2ccccc21 (stereo unspecified) | - | - | - | - | - | -7
CCc1cccc(NC(=O)CCCn2nc(CC)n3c(cc4occc43)c2=O)c1 | - | - | - | - | - | -5.02
CN(C(=O)c1cccc(NC(=O)Cc2cccc(NC(=O)C3CCN(C(=O)CCc4ccccc4)CC3)c2)c1)C1CC1 | . | - | - | . | . | .
CCN1C(=O)C(CC(=O)Nc2ccc(OC)cc2)N(Cc2cccnc2)C1=S (stereo unspecified) | - | - | - | - | - | -
CCOC(=O)c1sc2nc(SC)nc(-c3ccc(Cl)cc3)c2c1N | - | 87 | - | - | - | -
Cc1ccccc1OCC(O)Cn1c(Br)nc2c1c(=O)n(C)c(=O)n2C (stereo unspecified) | - | - | - | - | - | -
Cc1noc(C)c1NC(=O)N(C)C[C@H]1Oc2ccc(NS(=O)(=O)c3cn(C)cn3)cc2C(=O)N([C@H](C)CO)C[C@@H]1C | . | - | - | - | . | .
C/C(=N\Nc1cc(N2CCOCC2)ncn1)c1ccc(O)cc1 | - | - | - | - | - | -
CCC(C(=O)OCC(=O)Nc1ccc(F)cc1)c1ccccc1 (stereo unspecified) | . | - | - | - | . | .
Cc1ccc(CNC(=O)c2ccc(N3CCc4ccccc43)c([N+](=O)[O-])c2)cc1 | - | - | - | - | - | -6.5
CN1CCN(C(c2cccc(Cl)c2)c2ccccc2Cl)CC1 (stereo unspecified) | - | - | - | - | - | -4.4
SMILES | ANO1 block | SR-BI HDL uptake | SR-BI uptake up | TMEM16A act | FID counter | Kir21 block
O=C(Nc1cccc(-c2cccc(F)c2)c1)C1CCN(Cc2ccco2)CC1 | - | - | - | - | - | -4.9
c1ccc(COc2ccc(CNCc3cccs3)cc2)cc1 | - | . | . | - | - | -13.5
Cc1ccc(OCC(=O)N(C)CC(=O)Nc2ccccc2Cl)c([N+](=O)[O-])n1 | . | - | - | - | . | .
CC(C)CC1Nc2ccc(C(=O)NCCCN3CCOCC3)cc2NC1=O (stereo unspecified) | - | - | - | - | - | -
CC(C)Cc1ccc(C(C)NC(=O)Cc2ccc(S(=O)(=O)N3CCOCC3)s2)cc1 (stereo unspecified) | - | - | - | - | . | -
OCCNCCCOc1ccc(Cl)cc1Br | - | - | - | - | - | -
COc1cccc(NC(=O)c2sc3ncn(CC(=O)N4CCN(c5ccccn5)CC4)c(=O)c3c2C)c1 | - | 78.9 | - | - | - | -
COc1cc(NC(=O)c2cccs2)c(OC)cc1NC(=O)CCC(=O)Nc1ccc(C)cc1 | - | - | - | - | - | -
